Experimental data published in ChEMBL document CHEMBL4017497, “Structure-Affinity Relationships and Structure-Kinetics Relationships of Pyrido[2,1-f]purine-2,4-dione Derivatives as Human Adenosine A3 Receptor Antagonists” (J Med Chem, 2017).

Assays:
[1] = target: T1, Adenosine receptor A3 (Homo sapiens) (UniProt P0DMS8); experiment: (§1) Displacement of [3H]PSB-11 from human adenosine A3 receptor expressed on CHO cell membranes after 2 hrs by scintillation spectrometry
T1 sequence (whole entry): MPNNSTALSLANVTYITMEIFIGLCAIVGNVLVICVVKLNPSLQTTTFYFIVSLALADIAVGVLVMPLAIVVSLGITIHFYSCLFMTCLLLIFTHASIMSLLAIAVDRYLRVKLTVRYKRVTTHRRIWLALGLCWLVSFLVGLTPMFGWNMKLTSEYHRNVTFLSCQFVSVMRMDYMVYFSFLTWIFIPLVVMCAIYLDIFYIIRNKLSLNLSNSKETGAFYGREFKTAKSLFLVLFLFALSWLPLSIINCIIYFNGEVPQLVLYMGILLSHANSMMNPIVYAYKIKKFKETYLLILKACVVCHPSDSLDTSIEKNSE

Adenosine receptor A3 [2] = target: T2, Adenosine receptor A3 (Homo sapiens, UniProt P0DMS8); experiment: as §1
T2 sequence (P0DMS8 whole entry): T1 sequence (whole entry)

[3] = target: T1, Adenosine receptor A3 (Homo sapiens); experiment: Displacement of [3H]PSB-11 from human adenosine A3 receptor expressed on CHO cell membranes assessed as kinetic rate index at IC50 measured after 240 mins by scintillation spectrometry
Procedure, shortened: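 Dual-point competition association at 10 °C. […] Specific binding read at 20 min (t1) and 240 min (t2); KRI derived from these two time points. n = 2 or 3.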

[4] = target: T1, Adenosine receptor A3 (Homo sapiens); experiment: Displacement of [3H]PSB-11 from human adenosine A3 receptor expressed on CHO cell membranes assessed as association rate constant after 120 mins by scintillation spectrometry
[5] = target: T1, Adenosine receptor A3 (Homo sapiens); experiment: Displacement of [3H]PSB-11 from human adenosine A3 receptor expressed on CHO cell membranes assessed as dissociation rate constant after 120 mins by scintillation spectrometry
Adenosine receptor A3 [6] = target: T2, Adenosine receptor A3; experiment: Antagonist activity at human adenosine A3 receptor expressed in CHO cell membranes assessed as inhibition of 2-Cl-IB-MECA-induced [35S]GTPgammaS binding measured after 30 mins; format: functional; conditions: read-out: pA2 (converted)
Procedure, shortened: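 CHOhA3 membranes (15 μg) in 50 mM Tris-HCl, 5 mM MgCl2, 1 mM EDTA, 0.05% BSA, 1 mM DTT, pH 7.4, with 1 μM GDP and 5 μg saponin. […] 2-Cl-IB-MECA 0.1 nM–10 μM with ~0.3 nM [35S]GTPγS, 30 min at 25 °C. Filtration. Schild analysis from EC50 shifts gives pA2 and slope.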

Adenosine receptor A3 [7] = target: T2, Adenosine receptor A3; experiment: Antagonist activity at human adenosine A3 receptor expressed in CHO cell membranes assessed as inhibition of 2-Cl-IB-MECA-induced [35S]GTPgammaS binding preincubated with or without for 60 mins followed by addition of 2-Cl-IB-MECA and [35S]GTPgammaS measured after 30 mins; format: functional; conditions: read-out: pA2 (converted)

| SMILES | inhibition [1] | Ki (Adenosine receptor A3 [2]) [nM] | Activity index [3] | K [4] | K [5] | Kb (Adenosine receptor A3 [6]) [nM] | Kb (Adenosine receptor A3 [7]) [nM] |
| --- | --- | --- | --- | --- | --- | --- | --- |
| COc1ccn2c(c1)nc1c2c(=O)n(CC(C)(C)C)c(=O)n1Cc1ccccc1 | Dose-dependent effect | 3.5 | 1.73 | 5.5 ×10⁵ /M/s | 1.1 ×10⁻⁴ /s |  |  |
| C#CCn1c(=O)c2c(nc3cc(OC)ccn32)n(Cc2ccccc2)c1=O | Dose-dependent effect | 4.3 | 1.2 |  |  |  |  |
| COc1ccn2c(c1)nc1c2c(=O)n(CCC(C)C)c(=O)n1Cc1ccccc1 | Dose-dependent effect | 3.5 | 1.39 |  |  |  |  |
| COCCn1c(=O)c2c(nc3cc(OC)ccn32)n(Cc2ccccc2)c1=O | Dose-dependent effect | 23 | 0.7 | 4.3 ×10⁵ /M/s | 6.3 ×10⁻⁴ /s |  |  |
| COc1ccn2c(c1)nc1c2c(=O)n(CC2CC2)c(=O)n1Cc1cccc(Cl)c1 | Dose-dependent effect | 4.9 | 0.89 | 8.2 ×10⁵ /M/s | 4.7 ×10⁻⁴ /s |  |  |
| CCCCCCCn1c(=O)c2c(nc3cc(OC)ccn32)n(Cc2ccccc2)c1=O | Dose-dependent effect | 6.8 | 4.06 | 4.2 ×10⁵ /M/s | 6.2 ×10⁻⁵ /s |  |  |
| CCCCCn1c(=O)c2c(nc3cc(OC)ccn32)n(Cc2ccccc2)c1=O | Dose-dependent effect | 3.5 | 1.11 | 1.1 ×10⁶ /M/s | 6 ×10⁻⁴ /s |  |  |
| CCn1c(=O)c2c(nc3cc(OC)ccn32)n(Cc2ccccc2)c1=O | Dose-dependent effect | 10.7 | 0.8 |  |  |  |  |
| COc1ccn2c(c1)nc1c2c(=O)n(C)c(=O)n1Cc1ccccc1 | Dose-dependent effect | 20.8 | 0.54 |  |  |  |  |
| CCCn1c(=O)c2c(nc3cc(OC)ccn32)n(Cc2ccccc2)c1=O | Dose-dependent effect | 3.2 | 0.99 | 8.5 ×10⁵ /M/s | 3.2 ×10⁻⁴ /s |  |  |
| COc1ccn2c(c1)nc1c2c(=O)n(CC2CC2)c(=O)n1Cc1ccc(Cl)c(Cl)c1 | Dose-dependent effect | 5.3 | 3.12 | 1 ×10⁵ /M/s | 5.3 ×10⁻⁵ /s |  |  |
| COc1ccn2c(c1)nc1c2c(=O)[nH]c(=O)n1Cc1ccccc1 | Dose-dependent effect | 108 | 0.38 | 5.3 ×10⁵ /M/s | 1.4 ×10⁻² /s | 63.1 | 158 |
| COc1ccn2c(c1)nc1c2c(=O)n(CCC(C)(C)C)c(=O)n1Cc1ccccc1 | Dose-dependent effect | 8 | 0.95 |  |  |  |  |
| CCCCCCn1c(=O)c2c(nc3cc(OC)ccn32)n(Cc2ccccc2)c1=O | Dose-dependent effect | 2.8 | 2.18 | 2.3 ×10⁵ /M/s | 8.2 ×10⁻⁵ /s |  |  |
| C=CCn1c(=O)c2c(nc3cc(OC)ccn32)n(Cc2ccccc2)c1=O | Dose-dependent effect | 5.9 | 0.72 |  |  |  |  |
| COc1ccn2c(c1)nc1c2c(=O)n(CC2CC2)c(=O)n1Cc1ccc(C)cc1 | Dose-dependent effect |  |  |  |  |  |  |
| COc1ccn2c(c1)nc1c2c(=O)n(CC2CCC2)c(=O)n1Cc1ccccc1 | Dose-dependent effect | 2.7 | 1.48 |  |  |  |  |
| COc1ccn2c(c1)nc1c2c(=O)n(CC2CC2)c(=O)n1CCc1ccccc1 | Dose-dependent effect | 7.7 | 1.09 |  |  |  |  |
| COc1ccn2c(c1)nc1c2c(=O)n(CCCO)c(=O)n1Cc1ccccc1 | Dose-dependent effect | 81 | 1.04 |  |  |  |  |

The remaining lines, values ahead:

| inhibition [1] | Ki (Adenosine receptor A3 [2]) [nM] | Activity index [3] | K [4] | K [5] | Kb (Adenosine receptor A3 [6]) [nM] | Kb (Adenosine receptor A3 [7]) [nM] | SMILES |
| --- | --- | --- | --- | --- | --- | --- | --- |
| Dose-dependent effect | 1.5 | 1.29 |  |  |  |  | CCCCn1c(=O)c2c(nc3cc(OC)ccn32)n(Cc2ccccc2)c1=O |
| Dose-dependent effect | 1.2 | 1.64 | 7.8 ×10⁵ /M/s | 2 ×10⁻⁴ /s |  |  | COc1ccn2c(c1)nc1c2c(=O)n(CC(C)C)c(=O)n1Cc1ccccc1 |
| Dose-dependent effect | 0.38 | 2.24 | 4.8 ×10⁵ /M/s | 4.7 ×10⁻⁵ /s | 1.26 |  | COc1cccc(Cn2c(=O)n(CC3CC3)c(=O)c3c2nc2cc(OC)ccn23)c1 |
| Dose-dependent effect | 1.2 | 1.19 |  |  |  |  | COc1ccn2c(c1)nc1c2c(=O)n(CC2CC2)c(=O)n1Cc1ccc(Br)cc1 |
| Dose-dependent effect | 2.7 | 1.36 |  |  |  |  | COc1ccn2c(c1)nc1c2c(=O)n(C[Si](C)(C)C)c(=O)n1Cc1ccccc1 |
| Dose-dependent effect | 1.2 | 1.11 | 3 ×10⁶ /M/s | 8.2 ×10⁻⁴ /s |  |  | COc1ccn2c(c1)nc1c2c(=O)n(CC2CC2)c(=O)n1Cc1ccc(Cl)cc1 |
| Dose-dependent effect | 1.5 | 1.18 |  |  |  |  | COc1ccn2c(c1)nc1c2c(=O)n(CC2CC2)c(=O)n1Cc1cccc(C)c1 |
| Dose-dependent effect | 1.4 | 1.23 |  |  |  |  | C=CCCn1c(=O)c2c(nc3cc(OC)ccn32)n(Cc2ccccc2)c1=O |
| Dose-dependent effect | 1.4 | 1.39 | 4.8 ×10⁵ /M/s | 7.8 ×10⁻⁵ /s |  |  | COc1ccc(Cn2c(=O)n(CC3CC3)c(=O)c3c2nc2cc(OC)ccn23)cc1 |
| Dose-dependent effect | 1 | 2.68 | 2.8 ×10⁶ /M/s | 6 ×10⁻⁵ /s |  |  | COc1ccn2c(c1)nc1c2c(=O)n(CC2CC2)c(=O)n1Cc1ccccc1 |
| Dose-dependent effect | 0.71 | 0.81 |  |  |  |  | CCc1ccc(Cn2c(=O)n(CC3CC3)c(=O)c3c2nc2cc(OC)ccn23)cc1 |
